Compounds with a hit are over-represented: about 1.2% of the library has one in this group of screens.
TNAP inh no acc = blocks human TNAP activity with no phosphate acceptor present | AID 1012 | 200,000 compounds, 0.26% hits | purified TNAP, CDP-star luminescence, 30 min | inhibition, % at 20 µM | P05186;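 active = tissue-nonspecific alkaline phosphatase inhibition above about 50% at 20 µM in the single-dose screen, limit read from the data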;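 also: 0% = DMSO negative control and 100% = EDTA positive control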
INS promoter inh = TRM-6 insulin promoter activity inhibition; TRM-6 cells, insulin promoter-eGFP reporter, imaging; reporter expression induced with tamoxifen; inhibition, % at 2 µM; 130,000 compounds, 0.9% hits;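 active = inhibition above the mean plus 3 SD, with well images judged a real hit on visual review, cut at about 60% in these data, passing the limit was not always enough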
TNAP act hi DEA = increases human TNAP activity under high phosphate acceptor concentration; purified TNAP, CDP-star luminescence, 1 M DEA, 30 min; hits give high values; 0 = EDTA background, 1 = DMSO-only activity; 200,000 tested, under 10 active; activation factor at 20 µM; AID 1136; P05186;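 active = activation factor at least 2 at 20 µM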
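Control set: EDTA negative control, DMSO positive control / Assay system: human TNAP / Quantity: TNAP 1/800 final / Evaluation: TNAP activation factor scaled between EDTA and DMSO control wells / Measured by: luminescent substrate turnover signal / Compound dosing: one dose, 20 µM / Times: 30 min enzyme reaction at room temperature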
TNAP inh hi DEA = TNAP (human) inhibition, high acceptor; 200,000 compounds, 0.03% hits; P05186; inhibition, % at 20 µM; purified TNAP, CDP-star luminescence, 1 M DEA; AID 1135;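 active = over 50% inhibition of tissue-nonspecific alkaline phosphatase at 20 µM in the single-dose screen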;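 also: plate controls were DMSO wells for no effect and EDTA-quenched wells as full inhibition for full effect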
HMGR II inh = E. faecalis class II HMG-CoA reductase inhibition; purified E. faecalis HMGR, NADPH absorbance 340 nm kinetic; inhibition, % at 10 µM; 190,000 compounds, 0.41% hits; AID 1066;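 active = inhibition above a set limit, the median over all tested compounds plus 3 SD, cut at about 9.5% in these data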;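 also: enzyme runs in reverse so mevalonate oxidation gives rising NADPH absorbance; 0% = complete reaction with DMSO and 100% = background rate lacking mevalonate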
The depositor's hits bear a star; x = no result shown.

SMILES | TNAP inh no acc | INS promoter inh | TNAP act hi DEA | TNAP inh hi DEA | HMGR II inh
NS(=O)(=O)c1cccc(NC(=O)COC(=O)C2CCCCC2)c1 | 9 | x | 1 | 4 | 11*
CCOc1ccc(-c2[nH]ncc2Oc2ccccc2OCC)c(O)c1 | -10 | -108 | 1 | -2 | 24*
Cc1ccccc1CN(CC1CCC(C(=O)O)CC1)C(=S)Nc1ccccc1F (stereo unspecified) | 3 | x | 1.1 | -6 | 5
Brc1ccc(-c2cn3ccccc3n2)s1 | -10 | 86* | 1 | -4 | 0
Cc1ccc(C(=O)NN2C(=O)C3C4C=CC(C5CC45)C3C2=O)cc1 (stereo unspecified) | -7 | -111 | 1 | -3 | 11*
Cc1ccc2nc(-c3ccccc3O)c(Nc3ccc4c(c3)OCCO4)n2c1 | -20 | 67* | 1 | 0 | 4
CCOc1ccccc1NC(C)C(=O)Nc1cc(C(F)(F)F)ccc1N1CCOCC1 (stereo unspecified) | -10 | x | 1 | 3 | 0
Cc1c(-c2ccccc2)n[nH]c1C(=O)NN | 82* | -77 | 1 | 0 | -2
Cc1ccc(SCC(=O)NCC(C)C)cc1 | -14 | x | 1.1 | -7 | -1
Cc1nn(Cc2ccc(Cl)cc2)c(C)c1NC(=O)C(c1ccccc1)c1ccccc1 | 4 | 46 | 1 | -5 | 2
Cc1cccc(NC(=O)CSc2ccc(-c3ccc4c(c3)OCO4)nn2)c1C | 7 | x | 1 | 4 | 17*
O=C(Cn1nc(-c2ccccc2)c2ccccc2c1=O)Nc1cccnc1 | -10 | 77* | 1.1 | -5 | -5
CC(=O)N1C(C(=O)O)CSC1c1cccc(C)c1 (stereo unspecified) | -5 | 10 | 1 | -1 | -1
CCOC(=O)c1oc2c(c1C)C(=O)CCC2 | -7 | 11 | 1 | -4 | 1
O=C(Nc1nnc(COc2ccc(F)cc2)s1)c1cccs1 | 1 | -13 | 1 | -3 | -3
CCC(=O)NC(Nc1nc(C)cs1)(C(=O)OC)C(F)(F)F (stereo unspecified) | -5 | -21 | 1 | -3 | 5
CC[n+]1c(C)n(-c2ccccc2)c2ccc(C(=O)OC)cc21 | -9 | x | 1 | -4 | 16*
CCN(CC)S(=O)(=O)c1ccc(S(=O)(=O)N2CCCC2)cc1 | -6 | -100 | 1.1 | -8 | 9.9*
CCOc1cc(/C=N\NC(=O)OC(C)(C)C)ccc1OC(=O)c1ccco1 | -16 | 0 | 1 | -3 | 19*
C#CCNC(=O)C1=C[C@@H](C2CCCCC2)[C@H](CCCO)[C@@H](OCC)O1 | 1 | x | 1 | -3 | 6
Fc1ccccc1Cc1noc(CN2CCN(c3ccc(Cl)cn3)CC2)n1 | -2 | x | 1 | -3 | -5
CCCCc1nc(SCC(=O)Nc2cc(C)on2)n[nH]1 | 57* | -14 | 1.1 | -8 | -1
CCC(C)NC(=O)c1ccccc1NC(=O)COc1ccc(OC)cc1 (stereo unspecified) | -7 | 79* | 1 | 1 | -1
O=C1C(c2ccc(F)cc2)N(C2CCCCC2)C(=O)CN1C1CCCC1 (stereo unspecified) | -8 | 18 | 1 | 0 | 4
C=CCn1cnc2c(nnn2-c2ccc(Cl)cc2)c1=O | -12 | 33 | 1 | -4 | 16*
SMILES | TNAP inh no acc | INS promoter inh | TNAP act hi DEA | TNAP inh hi DEA | HMGR II inh
O=C(CCNS(=O)(=O)c1ccc(Br)s1)NCc1ccc2c(c1)OCO2 | -5 | 25 | 1 | 0 | 1
O=C(NC1CCCC1)C(c1ccncc1)N(C(=O)Cc1cccs1)c1ccccc1 (stereo unspecified) | -10 | x | 1 | -4 | 10*
COc1cc(C(=S)N2CCN(c3ccccc3Cl)CC2)cc(O)c1O | 3 | x | 0.9 | 13 | -1
O=C(N/N=C/c1c[nH]c2ccccc12)c1cc(-c2ccc(-c3ccccc3)cc2)n[nH]1 | 3 | x | 1 | -2 | 1
CCc1ccc(NC(=O)CC2NCCNC2=O)cc1 (stereo unspecified) | -15 | -20 | 1.1 | -6 | -4
CC(=O)Nc1ccc(OCC(O)Cn2c(C(C)C)nc3ccccc32)cc1 (stereo unspecified) | -4 | x | 1 | -4 | 11*
COc1ccc(/C=N/NC(=O)CSc2ccccc2)cc1OC | 1 | 64* | 1 | 1 | 1
Cc1ccc(-n2c(-c3nn(C)c(C)c3Cl)n[nH]c2=S)cc1 | 16 | -39 | 1 | -5 | -8
CCOCCCNC(=O)Cn1cnc2sc(C)c(S(=O)(=O)N3CCN(c4ncccn4)CC3)c2c1=O | -10 | 9 | 1 | 0 | 8

Source: PubChem
